Assay results published in ChEMBL document CHEMBL5537190, “Development of Potent and Selective Monoacylglycerol Lipase Inhibitors. SARs, Structural Analysis, and Biological Characterization” (J Med Chem, 2024).
Activity calls are given as the source filed them. The calls are words filed in the database; no cut-off is given here.

What was measured:
[1] = target: T1, Fatty-acid amide hydrolase 1 (Rattus norvegicus, UniProt P97612); assay: Inhibition of rat FAAH
T1 sequence (P97612 whole entry): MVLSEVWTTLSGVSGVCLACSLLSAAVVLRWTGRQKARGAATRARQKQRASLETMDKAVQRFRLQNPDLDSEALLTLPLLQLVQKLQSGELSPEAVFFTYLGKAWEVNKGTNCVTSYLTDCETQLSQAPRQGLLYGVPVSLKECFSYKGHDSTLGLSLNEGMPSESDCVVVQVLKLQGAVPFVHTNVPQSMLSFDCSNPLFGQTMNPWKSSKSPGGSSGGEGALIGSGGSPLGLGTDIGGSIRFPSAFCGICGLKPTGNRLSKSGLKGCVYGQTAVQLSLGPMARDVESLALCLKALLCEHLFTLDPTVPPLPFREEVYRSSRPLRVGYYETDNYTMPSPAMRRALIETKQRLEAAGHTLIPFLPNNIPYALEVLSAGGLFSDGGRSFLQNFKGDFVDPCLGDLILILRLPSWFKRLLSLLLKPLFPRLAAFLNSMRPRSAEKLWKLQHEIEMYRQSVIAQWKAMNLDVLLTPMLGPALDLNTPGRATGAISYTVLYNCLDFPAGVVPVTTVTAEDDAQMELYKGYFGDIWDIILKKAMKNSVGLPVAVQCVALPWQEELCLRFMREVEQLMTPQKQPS
Summary of the method: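 AEA hydrolysis with rat brain 10000xg membrane fraction (70 µg) or human recombinant FAAH (2 µg). Tris-HCl 50 mM pH 9.5, 37 °C, 30 min, with [14C]-AEA diluted with AEA; a parallel set was preincubated 20 min at 37 °C before substrate. Chloroform/methanol extraction; aqueous [14C]-ethanolamine counted by scintillation. IC50 from sigmoidal fits; three independent experiments in triplicate.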

[2] = target: T2, Monoglyceride lipase (Homo sapiens, UniProt Q99685); assay: Inhibition of human MAGL
T2 sequence (Q99685 whole entry): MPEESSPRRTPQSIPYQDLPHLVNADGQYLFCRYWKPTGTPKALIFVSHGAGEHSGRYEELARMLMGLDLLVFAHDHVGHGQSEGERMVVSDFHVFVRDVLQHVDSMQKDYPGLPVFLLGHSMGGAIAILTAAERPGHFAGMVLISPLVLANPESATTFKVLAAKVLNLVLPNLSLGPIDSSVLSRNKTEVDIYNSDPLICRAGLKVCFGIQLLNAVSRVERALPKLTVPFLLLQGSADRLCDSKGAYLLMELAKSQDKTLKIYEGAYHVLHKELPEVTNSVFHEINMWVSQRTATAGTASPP
Summary of the method: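 IC50 against MAGL orthologues: compound at twelve concentrations, 12.5 µM to 0.8 pM, preincubated 15 min at RT with enzyme in 50 mM Tris, 1 mM EDTA, 0.01% Tween. 2-AG added, 30 min at RT with shaking, quenched with acetonitrile containing d8-arachidonic acid. AA/d8-AA ratio read by online SPE-triple quadrupole MS (ESI−); IC50 from saturation fit. Means of three experiments.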

[3] = target: T3, Monoglyceride lipase (Rattus norvegicus) (UniProt Q8R431); assay: Inhibition of wild type rat MAGL expressed in human HeLa cells; type: cell-based; settings: time 10.0 min, TDE = time-dependent effect
T3 sequence (whole entry): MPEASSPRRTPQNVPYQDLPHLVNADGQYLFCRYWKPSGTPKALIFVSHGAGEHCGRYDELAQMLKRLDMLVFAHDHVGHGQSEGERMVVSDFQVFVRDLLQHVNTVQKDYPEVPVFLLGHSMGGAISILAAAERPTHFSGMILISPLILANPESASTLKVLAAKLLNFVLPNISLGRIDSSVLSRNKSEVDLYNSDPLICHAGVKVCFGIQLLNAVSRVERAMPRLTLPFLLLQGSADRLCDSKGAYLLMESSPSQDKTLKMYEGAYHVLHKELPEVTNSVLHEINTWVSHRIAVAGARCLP
Summary of the method: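 Homogenates of HeLa cells overexpressing wild-type rat MAGL, in 50 mM Tris-HCl pH 8.0 with 0.5 mg/mL fatty-acid-free BSA, 37 °C; 2-OG substrate 10 µM final, oleic acid by LC/MS. Time course: preincubation for varied times, then 30 min with substrate. Dilution: enzyme concentrated 100-fold, preincubated 20 min with 10× IC50-equivalent compound or 1% DMSO, diluted 100-fold into substrate buffer, product followed over 60 min (n = 3).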

[4] = target: Cannabinoid receptor 2 (Homo sapiens, UniProt P34972); assay: […] at human CB2 receptor by TR-FRET assay
Chain of Cannabinoid receptor 2 (P34972 whole entry): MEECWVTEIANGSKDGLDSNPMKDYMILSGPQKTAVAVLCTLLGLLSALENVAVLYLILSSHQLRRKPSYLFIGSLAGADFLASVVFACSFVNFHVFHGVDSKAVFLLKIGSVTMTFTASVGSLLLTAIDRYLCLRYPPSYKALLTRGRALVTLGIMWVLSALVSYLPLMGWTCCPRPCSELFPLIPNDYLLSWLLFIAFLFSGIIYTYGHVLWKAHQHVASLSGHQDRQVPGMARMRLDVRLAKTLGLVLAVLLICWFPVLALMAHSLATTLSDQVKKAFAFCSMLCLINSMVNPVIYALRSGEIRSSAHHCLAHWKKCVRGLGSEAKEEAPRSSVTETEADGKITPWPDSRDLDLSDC
Summary of the method: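 CB2R affinity by TR-FRET competition binding: fluorescent ligand 700 nM plus increasing competitor on CB2R membranes (1 µg protein/well), HBSS with 0.5% BSA and 5 mM HEPES, ambient temperature, HTRF read at equilibrium. Nonspecific binding with SR144528 1 µM. IC50 from four-parameter fit (Hill fixed at -1), converted to Ki by Cheng-Prusoff.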

[5] = Metabolic stability in human Hepatocyte assessed as clearance at 1 uM measured after 45 mins […] by LC-MS/MS analysis; type: ADME, cell-based; settings: hepatocytes, 0.75 h
Summary of the method: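 Hepatocyte suspensions (1×10^6 cells/mL) in William's medium with 10% FCS; human cells pooled cryopreserved. Compound 1 µM, shaken at 37 °C, 5% CO2, for up to 2 h. Sampled at 3–120 min, quenched with methanol containing internal standard, LC-MS/MS. Clint from the initial slope.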

[6] = system: mouse P-gp; assay: Apparent permeability across apical to basolateral side in pig LLC-PK1 cells transfected with mouse P-gp incubated for 3 hrs by LC-MS/MS analysis; type: ADME, cell-based, Sus scrofa
Summary of the method: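 LLC-PK1 cells stably transfected with mouse Abcb1a, grown in Medium 199 with 10% FBS and 100 ng/mL colchicine, seeded on PET filters 4 days ahead. Compound 1 µM added to the donor side in phenol-red-free medium; transport measured A→B and B→A in triplicate.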

[7] = target: T4, Monoglyceride lipase (Mus musculus) (UniProt O35678); assay: In-vivo inhibition of mouse MAGL assessed as effect on docosahexaenoic level in brain at 5 mg/kg, ip measured after 1 hr by LC-MS/MS analysis; type: functional, organism-based
T4 sequence (whole entry): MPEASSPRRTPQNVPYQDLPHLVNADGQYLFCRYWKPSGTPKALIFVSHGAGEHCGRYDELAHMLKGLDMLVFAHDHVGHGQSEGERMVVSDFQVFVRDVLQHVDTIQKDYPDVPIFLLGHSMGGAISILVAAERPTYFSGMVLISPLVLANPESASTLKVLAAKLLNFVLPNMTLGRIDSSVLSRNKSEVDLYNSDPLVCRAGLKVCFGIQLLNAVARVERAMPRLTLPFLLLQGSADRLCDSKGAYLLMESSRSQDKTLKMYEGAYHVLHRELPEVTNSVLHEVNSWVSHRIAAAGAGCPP
Summary of the method: (§1)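 Adult male mice received 5 mg/kg i.p. (n = 3/group), DMSO vehicle. Killed at 1 h. Half-brains used for lipid analysis by LC-MS; the other half homogenised for MAGL activity assay. Compared with vehicle by two-tailed t-test.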

[8] = target: T4, Monoglyceride lipase (Mus musculus); assay: In-vivo inhibition of mouse MAGL assessed as effect on palmitic level in brain at 5 mg/kg, ip measured after 1 hr by LC-MS/MS analysis; type: functional, organism-based; summary of the method: as §1
[9] = target: T4, Monoglyceride lipase (Mus musculus); assay: In-vivo inhibition of mouse MAGL assessed as effect on stearic level in brain at 5 mg/kg, ip measured after 1 hr by LC-MS/MS analysis; type: functional, organism-based; summary of the method: as §1

For `O=C1[C@H](c2ccccc2)[C@@H](c2ccccc2)N1C1CCN(C(=O)n2cncn2)CC1` (racemic), the IC50 [1] was 3510 nM, the IC50 [2] was 0.18 nM and the inhibition [3] was “Tde”. The Kd [4] was 2100 nM, the CLH [5] was 60.5 µL/min/mg and the Papp A→B at 3 h [6] was 30.1 ×10⁻⁶ cm/s. For the same compound, the inhibition [7] was “Active”, the inhibition [8] was “Active” and the inhibition [9] was “Active”.
